STEP block: STEP phosphatase inhibitors, primary screen, biochemical, fluorescence intensity, uHTS. Tyrosine-protein phosphatase non-receptor type 5 (Homo sapiens), P54829. recombinant STEP, OMFP fluorogenic substrate. inhibition, % at 20 µM. 0.25% of 360,000 active. AID 588621, 2011;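 active means inhibition at 20 µM, scaled per plate between control wells, above about 37%, limit read from the data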
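System: STEP phosphatase, cell-free reaction; Buffer or medium: Bis-Tris pH 6.0 buffer with DTT, detergent; Incubation: 20 min at room temperature, dark; Measured by: fluorescence, 480/540 nm.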
Scp-1 inhibitor: Scp-1 phosphatase inhibitors, primary screen, biochemical, colorimetric, uHTS | Carboxy-terminal domain RNA polymerase II polypeptide A small phosphatase 1 (Homo … | Recombinant Scp1, phosphopeptide, malachite green phosphate absorbance | inhibition, % at 20 µM | 0.88% of 340,000 active;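 active means inhibition above about 50% at 20 µM, limit read from the data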
Target sequence (Q9GZU7 76-261 limits assumed): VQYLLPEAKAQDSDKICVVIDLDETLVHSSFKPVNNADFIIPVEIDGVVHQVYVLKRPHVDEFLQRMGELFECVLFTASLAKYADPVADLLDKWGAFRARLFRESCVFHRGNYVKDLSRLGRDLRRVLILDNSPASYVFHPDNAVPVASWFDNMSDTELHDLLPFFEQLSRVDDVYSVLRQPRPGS
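Test system – truncated SCP-1 phosphatase (76-261aa) · Reagent – Phosphorylated 17-residue peptide substrate · Incubation – 45 min room-temperature reaction, 5 min colour, 30 min stabiliser · Detection – colorimetric phosphate reagent with accelerator and stabiliser, absorbance at 630 nm · Measure – % inhibition at 20 µM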
LMPTP inh: LMPTP phosphatase inhibitors, primary screen, biochemical, fluorescence intensity, uHTS; recombinant LMPTP-A, OMFP fluorogenic substrate; inhibition, % at 20 µM; 0.22% of 360,000 active; AID 651560, 2012;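 active means compounds that cut the enzyme signal by at least half of the control window in the single-dose screen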
Target sequence (P24666 whole entry, looked up): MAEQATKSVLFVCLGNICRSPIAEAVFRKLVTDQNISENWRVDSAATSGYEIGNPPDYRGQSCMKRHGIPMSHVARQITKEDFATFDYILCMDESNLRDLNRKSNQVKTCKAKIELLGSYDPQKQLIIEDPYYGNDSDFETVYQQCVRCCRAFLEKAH
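Assay system: LMPTP-A phosphatase enzyme | Input: 0.625 nM enzyme | Also added: Fluorogenic phosphatase substrate OMFP at 400 µM final | Compound dosing: One test concentration per compound, 20 µM, with 3% DMSO overall | Schedule: 50 min enzyme reaction at room temperature, protected from light | Signal: Fluorescence intensity | Benchmarks: no-enzyme and uninhibited controls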
DNMT1 inh: human DNMT1 methyltransferase inhibitors, primary screen, biochemical, molecular beacon, fluorescence, HinP1I cleavage, uHTS | DNA (cytosine-5)-methyltransferase 1 (Homo sapiens), P26358 | inhibition (reported as % activation of signal), % at 10 µM | 0.83% of 360,000 active; in the data active means inhibition above about 50%
NadD block: inhibitors of S. aureus NadD, primary screen, biochemical, colorimetric, uHTS | Nicotinate-nucleotide adenylyltransferase NadD (Staphylococcus aureus N315) | purified NadD enzyme, colorimetric absorbance read-out | inhibition, % at 20 µM | 0.78% of 360,000 active; in the data active means inhibition above about 26%
SUMO1-SIM PPI: modulators of SUMO1 protein-protein interactions, primary screen, biochemical, uHTS; inhibition, % at 20 µM; AID 602429, 2012; SUMO1 binding to a labelled peptide, TR-FRET, 1 h; 0.33% of 360,000 active; Small ubiquitin-related modifier 1 (Homo sapiens), P63165; in the data active means inhibition above about 37%
Target sequence (P63165 whole entry, looked up): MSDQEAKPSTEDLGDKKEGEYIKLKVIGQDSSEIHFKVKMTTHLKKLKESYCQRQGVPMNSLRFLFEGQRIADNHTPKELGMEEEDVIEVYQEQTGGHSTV
Scp-1 conf: Scp-1 phosphatase inhibitors, retest, confirmation, biochemical, colorimetric, single concentration; shares compounds with Scp-1 inhibitor; recombinant SCP-1 catalytic domain, phosphate release, malachite green absorbance; inhibition, % at 20 µM; 61% of 2,500 active
MG interference: colorimetric readout interference by compounds, confirmation, artefact control for Scp-1 inhibitor project, biochemical, single concentration. shares compounds with Scp-1 inhibitor. Colorimetric interference counterscreen, malachite green absorbance 630 nm. apparent inhibition (interference), % at 20 µM. 2,500 tested, under 10 active;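 further: compounds added after enzyme reaction finished so only phosphate colour detection is probed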
Scp-1 Tm shift: Scp-1 binding by thermal shift, confirmation, orthogonal assay for Scp-1 inhibitor project, biophysical, differential scanning fluorimetry | 25% of 1,500 active | thermal shift relative to vanadate control, % at 40 µM | Recombinant SCP1, Sypro Orange thermal shift Tm | shares compounds with Scp-1 inhibitor;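 active means substances whose mean melting-temperature shift, as a percentage of the reference inhibitor's shift, reaches about 5.3%, limit read from the data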
DNMT1 confirm: DNMT1 methyltransferase inhibitor retest, confirmation, biochemical, molecular beacon, fluorescence, single concentration; shares compounds with DNMT1 inh; DNMT1 molecular beacon HinP1I cleavage; inhibition, % at 10 µM; 8% of 2,300 active;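 active means average inhibition of at least 30% in the single-concentration confirmation test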
Beacon interf: counter-screen for DNMT1 inhibitors: spectral interference | shares compounds with DNMT1 inh | DNMT1 molecular beacon spectral interference counterscreen, fluorescence 485/520 | activation (fluorescence interference), % at 10 µM | 1% of 2,300 active | AID 602387;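 active means activation of at least 30% at 10 µM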;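 further: DNMT1 catalytic domain with a HinP1I cleavage step and a FAM/dabcyl DNA beacon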
STEP inh conf: STEP phosphatase inhibitor hit confirmation, biochemical, fluorescence intensity, single concentration; recombinant STEP, OMFP fluorogenic substrate; 32% of 520 active; inhibition, % at 20 µM; shares compounds with STEP block; call rule not given here
A number is an active result. This is a sample that favours compounds with a hit; in the whole collection about 2.4% have one here.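 How the source made its calls, unless noted: active means inhibition of at least 30% at 20 µM; inactive means the rest.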

`CCC(CO)Oc1cc(NCc2ccc(Cl)cc2Cl)c2ncn(C(C)C)c2c1` (stereo unspecified) gave STEP block inactive, Scp-1 inhibitor inactive, LMPTP inh inactive, DNMT1 inh inactive, NadD block inactive and SUMO1-SIM PPI inactive.
Screening O=C(N/N=C/c1ccc(Br)s1)c1cccc([N+](=O)[O-])c1 returned STEP block 94.3, Scp-1 inhibitor 99.1, LMPTP inh 90.7, DNMT1 inh 71.0, NadD block inactive, SUMO1-SIM PPI inactive, Scp-1 conf 76.4, MG interference inactive, Scp-1 Tm shift inactive, DNMT1 confirm inactive, Beacon interf inactive and STEP inh conf 56.3.
Screening C/C(=C\C(=O)c1ccc(Cl)cc1Cl)N(C)C returned STEP block inactive, Scp-1 inhibitor inactive, LMPTP inh inactive, DNMT1 inh inactive, NadD block inactive and SUMO1-SIM PPI inactive.
Screening COc1ccc(NC(=O)CC(Cc2ccc(Cl)cc2)C(=O)O)cc1 (stereo unspecified) returned STEP block inactive, Scp-1 inhibitor inactive, LMPTP inh inactive, DNMT1 inh inactive, NadD block inactive and SUMO1-SIM PPI inactive.
O=C(O)CSc1ncnc2c1sc1nc(-c3ccccc3)c3c(c12)CCC3 was read as STEP block 48.2, Scp-1 inhibitor 78.4, LMPTP inh inactive, DNMT1 inh inactive, NadD block inactive, SUMO1-SIM PPI inactive, Scp-1 conf 52.8, MG interference inactive, Scp-1 Tm shift inactive and STEP inh conf inactive.
`O=C(Nc1ccc2oc(-c3ccccc3F)nc2c1)c1ccc([N+](=O)[O-])o1` gave STEP block 99.2, Scp-1 inhibitor 101.1, LMPTP inh 89.8, DNMT1 inh 107.9, NadD block inactive, SUMO1-SIM PPI 98.5, Scp-1 conf 94.6, MG interference inactive, Scp-1 Tm shift inactive, DNMT1 confirm inactive, Beacon interf inactive and STEP inh conf inactive.
O=C(N/N=C/c1cccc([N+](=O)[O-])c1)c1cc2ccccc2o1 was read as STEP block 62.6, Scp-1 inhibitor 51.2, LMPTP inh inactive, DNMT1 inh 93.9, NadD block inactive, SUMO1-SIM PPI inactive, Scp-1 conf inactive, MG interference inactive, DNMT1 confirm inactive, Beacon interf inactive and STEP inh conf inactive.
Screening CCN(c1ccccc1)S(=O)(=O)c1cc(C(=O)O)ccc1C returned STEP block 94.7, Scp-1 inhibitor 56.4, LMPTP inh 60.4, DNMT1 inh 85.0, NadD block inactive, SUMO1-SIM PPI inactive, Scp-1 conf 46.3, MG interference inactive, Scp-1 Tm shift inactive, DNMT1 confirm inactive, Beacon interf inactive and STEP inh conf inactive.
COCc1nnc(NC(=O)c2ccc(S(=O)(=O)N3CCCc4ccccc43)cc2)o1 was read as STEP block inactive, Scp-1 inhibitor inactive, LMPTP inh inactive, DNMT1 inh inactive, NadD block inactive and SUMO1-SIM PPI inactive.
Cc1ccc(C(=O)NC(NCC2CCCO2)C(Cl)(Cl)Cl)cc1 (stereo unspecified) was read as STEP block inactive, Scp-1 inhibitor inactive, LMPTP inh inactive, DNMT1 inh inactive, NadD block inactive and SUMO1-SIM PPI inactive.
For Cc1c(CCC(=O)O)c(=O)oc2cc(OCc3cccc(F)c3)ccc12 the results were STEP block inactive, Scp-1 inhibitor inactive, LMPTP inh inactive, DNMT1 inh inactive, NadD block inactive and SUMO1-SIM PPI inactive.
For CC(=O)[C@]1(O)Cc2c(O)c3c(c(O)c2[C@@H](O[C@H]2C[C@H](N)[C@H](O)[C@H](C)O2)C1)C(=O)c1ccccc1C3=O the results were Scp-1 inhibitor inactive.
Screening CCn1c(=S)sc2c(=O)n(CC(=O)Nc3ccccc3C(F)(F)F)c(C)nc21 returned STEP block 87.0, Scp-1 inhibitor 68.0, LMPTP inh 66.5, DNMT1 inh inactive, NadD block inactive, SUMO1-SIM PPI inactive, Scp-1 conf inactive, MG interference inactive and STEP inh conf inactive.
`COC(=O)/C=C1\SC(=NC(=O)c2ccc(OC)cc2)NC1=O` gave STEP block inactive, Scp-1 inhibitor inactive, LMPTP inh inactive, DNMT1 inh inactive, NadD block inactive and SUMO1-SIM PPI inactive.
For O=C(N/N=C/c1ccc(Br)cc1)c1ccc(Br)o1 the results were STEP block 46.6, Scp-1 inhibitor 99.9, LMPTP inh inactive, DNMT1 inh inactive, NadD block inactive, SUMO1-SIM PPI inactive, Scp-1 conf 81.6, MG interference inactive, Scp-1 Tm shift inactive and STEP inh conf 70.7.
Screening Cc1ccc2oc(-c3cc(NC(=O)c4ncn[nH]4)ccc3O)nc2c1 returned STEP block 78, Scp-1 inhibitor 85, LMPTP inh inactive, DNMT1 inh inactive, NadD block inactive, SUMO1-SIM PPI inactive, Scp-1 conf 81, MG interference inactive, Scp-1 Tm shift inactive and STEP inh conf inactive.
